Results from ChEMBL document CHEMBL3045963, “Synthesis of nalidixic acid based hydrazones as novel pesticides” (2010).
Converted amounts (≈) assume the structure as drawn.

What was measured:
Type in all cases: functional
[1] = test system: Callosobruchus maculatus; assay: Insecticidal activity against adult Callosobruchus maculatus assessed as mortality at 0.1% at 27 +/-1 degC after 24 hr by contact based film residue method
Method in brief: (§1)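 Lab-reared adults, 2-5 days old, exposed to a dry film: 1 mL of 0.1% compound solution in dichloromethane is swirled in a 90 mm Petri plate and dried 3-5 min. Ten adults per plate are held at 27 ± 1 °C and 70% RH. Mortality is scored at 24 h, with no response to touch counted as dead. Triplicates, solvent control, malathion reference.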

[2] = test system: Spodoptera litura; assay: Insecticidal activity against third-instar larval stage of prestarved Spodoptera litura in castor leaf assessed as mortality at 0.1% treated for 2 secs before larval infestation measured after 24 hr by feeding method
Method in brief: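 Castor leaf is dipped 2 s in 0.1% compound solution, air-dried, and placed on moist filter paper in 9 cm Petri plates. Larvae starved 4 h beforehand are released singly, one per plate. Thirty replicates per treatment, solvent control. Mortality is scored after 24 h.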

[3] = test system: Alternaria porri; assay: Fungicidal activity against Alternaria porri by poisoned food technique; settings: read-out: ED50 (the source's name)
[4] = test system: Tribolium castaneum; assay: Insecticidal activity against adult Tribolium castaneum (red flour beetle) in compound pre-treated green gram grains assessed as mortality at 20 mg/kg after 48 hr by feeding based residue method; settings: in Vigna radiata
Method in brief: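 Green gram grains are treated with compound in dichloromethane (0.6 mg in 5 mL) at 20 mg active ingredient per kg grain (0.002%). Ten adults are released onto 10 g of treated grain in a plastic box. Mortality is recorded after 48 h. Triplicate, solvent-treated control.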

[5] = test system: Fusarium oxysporum; assay: Fungicidal activity against Fusarium oxysporum by poisoned food technique; settings: read-out: ED50 (the source's name)
[6] = test system: Spodoptera litura; assay: Insecticidal activity against third-instar larval stage of Spodoptera litura assessed as mortality at 0.1% applied topically on the ventral side of the larvae measured after 24 hr by contact method
Method in brief: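 Field-collected larvae are reared in the lab at 27 ± 1 °C and 70% RH. Two microliters of a 0.1% dichloromethane solution is applied to the ventral side. Ten treated larvae are kept per glass bottle and fed fresh castor leaves. Mortality is recorded at 24 h. Triplicate, solvent control.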

[7] = test system: Rhizoctonia solani; assay: Fungicidal activity against Rhizoctonia solani by poisoned food technique; settings: read-out: ED50 (the source's name)
[8] = test system: Athelia rolfsii; assay: Fungicidal activity against Athelia rolfsii by poisoned food technique; settings: Agroathelia rolfsii; read-out: ED50 (the source's name)
[9] = test system: Macrophomina phaseolina; assay: Fungicidal activity against Rhizoctonia bataticola by poisoned food technique; settings: read-out: ED50 (the source's name)
[10] = test system: Tribolium castaneum; assay: Insecticidal activity against adult Tribolium castaneum (red flour beetle) assessed as mortality at 0.1% at 27 +/-1 degC after 24 hr by contact based film residue method; method in brief: as §1

| Structure (SMILES) | mortality [1] [%] | mortality [2] [%] | EC50 [3] [µg/mL] | mortality at 20 mg/kg [4] [%] | EC50 [5] [µg/mL] | mortality [6] [%] | EC50 [7] [µg/mL] | EC50 [8] [µg/mL] | EC50 [9] [µg/mL] | mortality [10] [%] |
| --- | --- | --- | --- | --- | --- | --- | --- | --- | --- | --- |
| CCn1cc(C(=O)N/N=C/c2ccc3ccccc3c2)c(=O)c2ccc(C)nc21 | 0 | 70 | 75.6 (≈ 197 µM) | 10 | 89.5 (≈ 233 µM) | 10 | 192 (≈ 498 µM) | 202 (≈ 526 µM) | 256 (≈ 666 µM) | – |
| CCn1cc(C(=O)N/N=C/c2c3ccccc3cc3ccccc23)c(=O)c2ccc(C)nc21 | 10 | 20 | 151 (≈ 348 µM) | 15 | 222 (≈ 511 µM) | 10 | 374 (≈ 861 µM) | 429 (≈ 986 µM) | 390 (≈ 897 µM) | – |
| CCn1cc(C(=O)N/N=C/c2ccccc2F)c(=O)c2ccc(C)nc21 | 30 | 90 | 78.3 (≈ 222 µM) | 10 | 107 (≈ 305 µM) | 10 | 359 (≈ 1020 µM) | 540 (≈ 1530 µM) | 668 (≈ 1900 µM) | – |
| CCn1cc(C(=O)N/N=C/c2ccccc2Cl)c(=O)c2ccc(C)nc21 | 30 | 10 | 90.1 (≈ 244 µM) | 10 | 143 (≈ 389 µM) | 10 | 246 (≈ 666 µM) | 570 (≈ 1550 µM) | 593 (≈ 1610 µM) | – |
| CCn1cc(C(=O)N/N=C/c2ccccc2[N+](=O)[O-])c(=O)c2ccc(C)nc21 | 60 | 100 | 71.3 (≈ 188 µM) | 20 | 169 (≈ 445 µM) | 30 | 329 (≈ 866 µM) | 655 (≈ 1730 µM) | 610 (≈ 1610 µM) | – |
| CCOC(=O)CC(SP(=S)(OC)OC)C(=O)OCC (stereo not drawn) [MALATHION] | 100 | – | – | 100 | – | – | – | – | – | 100 |
